From ChEMBL document CHEMBL3244172, “Easily hydrolyzable, water-soluble derivatives of (+/-)-alpha-5-[1-(indol-3-yl)ethyl]-2-methylamino-delta2-thiazoline-4-one, a novel antiviral compound” (J Med Chem, 1979)
The source made the active and inactive calls. No cut-off for these calls is given here.

What was measured:
Influenza A virus [1] = experiment: Antiviral activity against Influenza A virus Port Chalmers/1/73 (H3N2) infected in MDCK cells at 1 mg/ml by agar diffusion method; format: functional; conditions: read-out: DIZ
Outline: (§1)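 Agar diffusion: compounds were diluted to 1 mg/mL in Eagle's MEM from stocks of 10 mg/mL in water or 100 mg/mL in DMSO. 0.02 mL went into 6 mm wells cut in the agar overlay above infected monolayers (influenza in MDCK, Coxsackie B1 in HeLa). Read-out was the diameter (mm) of the plaque-free inhibition zone around each well.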

Influenza A virus [2] = experiment: Antiviral activity against Influenza A virus Port Chalmers/1/73 (H3N2) infected in MDCK cells assessed as plaque reduction after 3 days by agar diffusion method; format: functional
Outline: (§2)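 Plaque reduction: varying compound concentrations were put in the agar overlay above infected monolayers. Coxsackie B1/HeLa was incubated 42 h at 37 °C; influenza/MDCK 3 days at 33 °C. PDD50 is the lowest concentration giving ≥50% fewer plaques than untreated controls.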

Coxsackievirus B1 [3] = experiment: Antiviral activity against Coxsackievirus B1 infected in human HeLa cells at 1 mg/ml by agar diffusion method; format: functional; conditions: Enterovirus B; read-out: DIZ; outline: as §1
Coxsackievirus B1 [4] = experiment: Antiviral activity against Coxsackievirus B1 infected in human HeLa cells assessed as plaque reduction after 42 hrs by agar diffusion method; format: functional; outline: as §2
[5] = Cytotoxicity against MDCK cells infected with Influenza A virus Port Chalmers/1/73 (H3N2) after 3 days by carbol fuchsin staining-based assay; format: cell-based, Canis lupus familiaris; conditions: dog
Outline: (§3)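 MDCK monolayers infected with influenza had compound in the agar overlay and were incubated 3 days at 33 °C. Monolayers were stained with carbol fuchsin or neutral red. MCC is the lowest concentration causing morphological cell abnormalities.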

[6] = Cytotoxicity against human HeLa cells infected with Coxsackievirus B1 after 42 hrs by carbol fuchsin staining-based assay; format: cell-based
Outline: (§4)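 HeLa monolayers infected with Coxsackie B1 under an agar overlay holding varying compound concentrations, incubated 37 °C, 42 h. Monolayers stained with carbol fuchsin or neutral red. MCC is the lowest concentration causing morphological abnormalities.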

Influenza A virus [7] = experiment: Antiviral activity against Influenza A virus Port Chalmers/1/73 (H3N2) infected in MDCK cells assessed as plaque reduction up to 100 ug/ml after 3 days by agar diffusion method; format: functional, organism-based; outline: as §2
Coxsackievirus B1 [8] = experiment: Antiviral activity against Coxsackievirus B1 infected in human HeLa cells assessed as plaque reduction up to 100 ug/ml after 42 hrs by agar diffusion method; format: functional, organism-based
Outline: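 Compound mixed at varying concentrations into the agar overlay above Coxsackie B1-infected HeLa monolayers. Incubated 37 °C for 42 h. PDD50 is the lowest concentration giving ≥50% fewer plaques than untreated controls.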

MDCK = experiment: Cytotoxicity against MDCK cells infected with Influenza A virus Port Chalmers/1/73 (H3N2) up to 100 ug/ml after 3 days by carbol fuchsin staining-based assay; format: cell-based, Canis lupus familiaris; conditions: dog, 72 h; outline: as §3
HeLa = experiment: Cytotoxicity against human HeLa cells infected with Coxsackievirus B1 up to 100 ug/ml after 42 hrs by carbol fuchsin staining-based assay; format: cell-based; outline: as §4
[9] = Solubility in water; format: physicochemical; conditions: buffer
[10] = Stability in unbuffered aqueous solutions at pH >6 assessed as compound hydrolysis; format: physicochemical; conditions: unbuffered aqueous solution
[11] = Stability in unbuffered aqueous solutions at pH >6 assessed as compound decarboxylation; format: physicochemical
[12] = Stability in aqueous solutions at neutral pH; format: physicochemical; conditions: buffer
Influenza A virus [13] = experiment: Antiviral activity against Influenza A virus Port Chalmers/1/73 (H3N2) infected in ferret assessed as serum antibody response to virus infection at 16 mg/kg administered intranasally 7 times on day 0 and 9 times on day 1 to day 3 by serum antibody response test relative to untreated control; format: functional, organism-based; set-up: dose 16 mg/kg
Outline: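 Dosing was as in the other ferret groups: infected ferrets, hourly intranasal 0.2 mL of 50 mg/mL in water, 7 doses on day 0 and 9 on days +1 to +3. Blood was taken by cardiac puncture under Penthrane/N2O/O2 before and 10 days after infection. Sera were KIO4-treated to remove nonspecific inhibitors, then tested by hemagglutination inhibition against the infecting virus.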

Mustela putorius furo [14] = experiment: Toxicity in ferret infected with Influenza A virus Port Chalmers/1/73 (H3N2) assessed as change in body weight at 7 mg/kg administered intranasally 7 times on day 0 and 9 times on day 1 to day 3 measured after 7 days relative to untreated control; format: organism-based; set-up: dose 7 mg/kg; conditions: in vivo, inhaled_or_intranasal, 168 h
Outline: (§5)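 Infected ferrets (700–1500 g, groups of three, untreated controls) were dosed intranasally each hour with 0.2 mL of a 50 mg/mL solution in distilled water: 7 doses on day 0 and 9 on days +1 to +3. Body weight was recorded throughout and expressed as % change.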

Mustela putorius furo [15] = experiment: Toxicity in ferret infected with Influenza A virus Port Chalmers/1/73 (H3N2) assessed as change in body weight at 14 mg/kg administered intranasally 7 times on day 0 and 9 times on day 1 to day 3 measured after 7 days relative to untreated control; format: organism-based; set-up: dose 14 mg/kg; conditions: in vivo, inhaled_or_intranasal, 168 h; outline: as §5
Mustela putorius furo [16] = experiment: Toxicity in ferret infected with Influenza A virus Port Chalmers/1/73 (H3N2) assessed as change in body weight at 13 mg/kg administered intranasally 7 times on day 0 and 9 times on day 1 to day 3 measured after 7 days relative to untreated control; format: organism-based; set-up: dose 13 mg/kg; conditions: in vivo, inhaled_or_intranasal, 168 h; outline: as §5
Influenza A virus [17] = experiment: Antiviral activity against Influenza A virus Port Chalmers/1/73 (H3N2) infected in ferret assessed as reduction in rectal temperature at 7 to 14 mg/kg administered intranasally 7 times on day 0 and 9 times on day 1 to day 3 relative to untreated control; format: functional; conditions: dose mg/kg 7-14
Outline: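 Ferrets (700–1500 g), three per group, infected intranasally on day 0 with influenza A/Port Chalmers/1/73 (H3N2). Dosed 0.2 mL of 50 mg/mL solution in distilled water by intranasal instillation, unanaesthetized, starting 2 h post-infection and repeated hourly. Untreated and ribavirin-treated groups served as controls. Rectal temperature readings >39.5 °C and >40.0 °C were counted on days +1 to +4.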

Influenza A virus [18] = experiment: (§6) Antiviral activity against Influenza A virus Port Chalmers/1/73 (H3N2) infected in ferret assessed as reduction in viral excretion by measuring hemagglutination units per ml at 7 mg/kg administered intranasally 7 times on day 0 and 9 times on day 1 to day 3 measured on day 3 relative to untreated control; format: functional
Outline: (§7)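 Ferrets (700–1500 g, groups of three, untreated control group) were infected intranasally on day 0. Unanaesthetized animals received 0.2 mL of a 50 mg/mL solution in distilled water intranasally, from 2 h post-infection, hourly: 7 doses on day 0 and 9 daily on days +1 to +3. Nasal washings were titrated for hemagglutination with 0.5% washed chicken erythrocytes (HAU/mL) on days +2 to +4.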

Influenza A virus [19] = experiment: as §6, with “day 2” for “day 3”; format: functional; outline: as §7
Influenza A virus [20] = experiment: as §6, with “on day 4 relative to” for “on day 3 relative to”; format: functional; outline: as §7
Influenza A virus [21] = experiment: as §6, with “at 13” for “at 7”, “day 2” for “day 3”; format: functional; outline: as §7
Influenza A virus [22] = experiment: as §6, with “at 13” for “at 7”; format: functional; outline: as §7
Influenza A virus [23] = experiment: as §6, with “ml at 13 mg/kg administered” for “ml at 7 mg/kg administered”, “on day 4 relative to” for “on day 3 relative to”; format: functional; outline: as §7
Influenza A virus [24] = experiment: as §6, with “at 14” for “at 7”, “day 2” for “day 3”; format: functional; outline: as §7
Influenza A virus [25] = experiment: as §6, with “at 14” for “at 7”; format: functional; outline: as §7
Influenza A virus [26] = experiment: as §6, with “ml at 14 mg/kg administered” for “ml at 7 mg/kg administered”, “on day 4 relative to” for “on day 3 relative to”; format: functional; outline: as §7

Structure (SMILES)	zone of inhibition at 1000 µg/mL (Influenza A virus [1]) [mm]	PDD50 (Influenza A virus [2]) [µg/mL]	zone of inhibition at 1000 µg/mL (Coxsackievirus B1 [3]) [mm]	PDD50 (Coxsackievirus B1 [4]) [µg/mL]	MCC at 72 h [5] [µg/mL]	MCC at 42 h [6] [µg/mL]	further results
CNC1=NC(=O)C(C(C)c2cn(C(=O)CCC(=O)O)c3ccccc23)S1 (racemic)	0	>100	0	100	> 100	> 100	–
CNC1=NC(=O)C(C(C)c2cn(C(=O)c3ccccc3C(=O)O)c3ccccc23)S1 (racemic)	–	–	–	–	–	–	Activity (Influenza A virus [7]): inactive; Activity (Coxsackievirus B1 [8]): inactive
CNC1=NC(=O)C(C(C)c2cn(C(=O)OCC(C)(C)N3CCOCC3)c3ccccc23)S1 (racemic)	26	2	24	5	30	100	–
CNC1=NC(=O)C(C(C)c2cn(C(=O)OC(C)CN(C)C)c3ccccc23)S1 (racemic)	31	0.5	25	20	10	100	–
OC(c1ccccc1)c1nc2ccccc2[nH]1 (centres undefined)	–	–	25	20	–	> 100	–
CNC1=NC(=O)C(C(C)c2cn(C(=O)CCCC(=O)O)c3ccccc23)S1 (racemic)	24	5	20	10	100	> 100	–
CNC1=NC(=O)C(C(C)c2cn(C(=O)OCc3ccccc3)c3ccccc23)S1 (racemic)	–	–	–	–	–	–	Activity (Influenza A virus [7]): inactive; Activity (Coxsackievirus B1 [8]): inactive; Activity (MDCK): Non-toxic; Activity (HeLa): Non-toxic
CCSC(=O)n1cc(C(C)C2SC(NC)=NC2=O)c2ccccc21 (racemic)	–	–	–	–	–	–	Activity (Influenza A virus [7]): inactive; Activity (Coxsackievirus B1 [8]): inactive; Activity (MDCK): Non-toxic; Activity (HeLa): Non-toxic
CNC1=NC(=O)C(C(C)c2cn(C(=O)OC(C)CN(C)C)c3ccccc23)S1.Cl (racemic)	–	–	–	–	–	–	solubility [9]: soluble; Stability [10]: Unstable; Stability [11]: Unstable
CNC1=NC(=O)C(C(C)c2cn(C(=O)c3ccccc3C(=O)[O-])c3ccccc23)S1.[Na+] (racemic)	–	–	–	–	–	–	solubility [9]: soluble; Stability [12]: Stable
CNC1=NC(=O)C(C(C)c2cn(C(=O)OCC(C)(C)N(C)C)c3ccccc23)S1 (racemic)	–	–	–	–	–	–	Activity (Influenza A virus [13]): Active
NC(=O)c1ncn([C@@H]2O[C@H](CO)[C@@H](O)[C@H]2O)n1 [RIBAVIRIN]	30	2	–	–	> 100	–	Activity (Mustela putorius furo [14]): -4.5%; Activity (Mustela putorius furo [15]): -22.2%; Activity (Mustela putorius furo [16]): -20.1%; T (Influenza A virus [17]): >39.5 °C; Activity (Influenza A virus [18]): <4 HAU/ml; Activity (Influenza A virus [19]): <4 HAU/ml; Activity (Influenza A virus [20]): <4 HAU/ml; Activity (Influenza A virus [21]): <4 HAU/ml; Activity (Influenza A virus [22]): 12 HAU/ml; Activity (Influenza A virus [23]): <4 HAU/ml; Activity (Influenza A virus [24]): <4 HAU/ml; Activity (Influenza A virus [25]): <4 HAU/ml; Activity (Influenza A virus [26]): <4 HAU/ml
